Screening results from PubChem.
Compounds with a hit are over-represented: about 2.6% of the library has one in this group of screens.
CHO parental Ca – signal in parental CHO cells, OX1R antagonist counter-screen | parental CHO-K1, ATP-induced calcium, Fluo-8 fluorescence | inhibition, % at 5.6 µM | 0.63% of 330,000 active | AID 463079;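 active = inhibition above that plate's mean sample inhibition plus 3 SD, cut at about 26% in these data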;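 note: 0% = ATP-challenged DMSO wells and 100% = DMSO wells without ATP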
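Measured by: calcium-sensitive Fluo-8 fluorescence / Test system: CHO parental line / Controls: ATP-challenged DMSO wells low, unchallenged DMSO wells high / Measure: % inhibition / Compound: single nominal dose of 5.6 µM per compound / Replicates: single well per compound, no replicates / Reagent: ATP as calcium-mobilizing challenge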
OX1R antag-1 – human HCRTR1 antagonism; CHO/OX1R cells, Fluo-8 calcium fluorescence, orexin A; inhibition, % at 5 µM; 0.43% of 330,000 active;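 active = inhibition above its plate's threshold, mean inhibition of all tested compounds on the plate plus 3 SD, cut at about 37% in these data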;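 note: 0% = orexin A challenge wells and 100% = SB-334867-A antagonist wells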
OXTR agonist – human OXTR agonism | 0.32% of 320,000 active | CHO-OTR cells, Fluo-8 calcium fluorescence; normalized: DMSO 0%, oxytocin 100% | P30559 | activation, % at 3 µM;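 active = activation above the mean of all tested compounds plus 3 SD, cutoff set per screening run, cut at about 20% in these data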;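 note: peak over basal fluorescence ratio from a 100 s FLIPR kinetic read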
Target sequence (P30559 whole entry, looked up): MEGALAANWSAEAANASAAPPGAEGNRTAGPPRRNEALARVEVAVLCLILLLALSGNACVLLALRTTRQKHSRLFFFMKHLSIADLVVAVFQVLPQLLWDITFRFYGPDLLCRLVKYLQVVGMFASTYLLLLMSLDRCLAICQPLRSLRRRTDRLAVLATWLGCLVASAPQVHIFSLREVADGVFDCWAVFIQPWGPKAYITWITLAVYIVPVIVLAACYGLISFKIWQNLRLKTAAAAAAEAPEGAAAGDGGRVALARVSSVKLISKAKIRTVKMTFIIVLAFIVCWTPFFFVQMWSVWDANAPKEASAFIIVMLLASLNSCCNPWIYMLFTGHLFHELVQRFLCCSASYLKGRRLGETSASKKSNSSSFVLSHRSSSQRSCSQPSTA
V1aR counter – counter-screen for oxytocin receptor agonists: human V1a receptor agonists; P37288; CHO-V1R cells, Fluo-8 calcium fluorescence, agonist mode; 0% DMSO, 100% 3 nM vasopressin; activation, % at 3 µM; 0.25% of 320,000 active;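 active = activation above the mean activation of all tested compounds plus 3 SD, per screening run, cut at about 20% in these data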;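 note: signal is peak over basal fluorescence ratio across a 100 second FLIPR read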
OXTR potentiate – human OXTR potentiation; 0.061% of 320,000 active; activation, % at 3 µM; AID 2445; CHO-OTR cells, Fluo-8 calcium fluorescence, potentiator mode; 0% = oxytocin EC15, 100% = EC100; P30559;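 active = activation above that plate's cutoff, the mean activation of tested compounds plus 3 SD, cut at about 6.6% in these data, passing the limit was not always enough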;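 note: 100% uses oxytocin at 75 nM as the full agonist control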
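Assay system: CHO cell line stably expressing human OTR. Reagent: EC15 oxytocin agonist. Dosing: single dose, 3.0 µM nominal final compound concentration. Timing: compound 6 min at room temperature before oxytocin, 100 s read. Signal: kinetic Fluo-8 calcium fluorescence. Controls: oxytocin EC15 low and EC100 high.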
OX1R antag-2 – blocks the human orexin 1 receptor; O43613; OX1R-expressing cells, FRET antagonist read-out; inhibition, % at 6.6 µM; 1.8% of 330,000 active; in the data active = inhibition mostly above about 38%, no sharp cut-off; inactive = mostly below about 40%;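 note: 0% = agonist challenge alone and 100% = reference antagonist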
Numbers without * were called inactive.

What do the screens show for `COc1ccc(CNCCc2ccccc2)cc1OCC(N)=O`?
CHO parental Ca: -4.5; OX1R antag-1: -12.7; OXTR agonist: 0.2; V1aR counter: -0.8; OXTR potentiate: -5.1; OX1R antag-2: 8.6

How did COc1ccc(C(=O)COC(=O)CN2C(=O)C3C4CCC(C4)C3C2=O)cc1 (centres undefined) do in these assays?
CHO parental Ca: 0.9; OX1R antag-1: 7.2; OXTR agonist: 4.0; V1aR counter: 2.7; OXTR potentiate: -8.5; OX1R antag-2: 11.4

Results for COCCN(CC(=O)Nc1ccccc1C(F)(F)F)C(=O)/C=C/c1ccc2ccccc2n1 ?
CHO parental Ca: -15.5; OX1R antag-1: 30.1; OXTR agonist: 0.8; V1aR counter: 1.6; OXTR potentiate: -9.8; OX1R antag-2: 53.3*

Results for CC(=O)N1CCN(C(=O)c2ccc3c(c2)S(=O)(=O)c2ccccc2C3=O)CC1 ?
CHO parental Ca: -13.7; OX1R antag-1: -10.6; OXTR agonist: 1.2; V1aR counter: 0.1; OXTR potentiate: 2.4; OX1R antag-2: 69.2*

How did Cc1ccc2c(=O)n3c(nc2c1)C(Cc1ccccc1)NC(=O)c1cc(Cl)ccc1-3 (centres undefined) do in these assays?
CHO parental Ca: -12.7; OX1R antag-1: -18.5; OXTR agonist: 3.1; V1aR counter: 3.3; OXTR potentiate: 2.2; OX1R antag-2: 0.7

Results for Cc1cc(C(=O)C(C)OC(=O)c2ccc(NC(=O)CC#N)cc2)c(C)n1-c1ccc(OC(F)F)cc1 (centres undefined) ?
CHO parental Ca: -2.4; OX1R antag-1: 1.8; OXTR agonist: 2.4; V1aR counter: 1.6; OXTR potentiate: -6.5; OX1R antag-2: 12.0

What do the screens show for `COc1ccccc1NC(=O)Cc1noc(CSc2cccc[n+]2[O-])n1`?
CHO parental Ca: 1.4; OX1R antag-1: -22.6; OXTR agonist: 3.9; V1aR counter: 0.1; OXTR potentiate: -13.1; OX1R antag-2: 6.9

What do the screens show for `O=C1c2ccccc2S(=O)(=O)c2cc(C(=O)N3CCN(C(=O)c4ccccc4)CC3)ccc21`?
CHO parental Ca: -4.9; OX1R antag-1: -11.8; OXTR agonist: 1.6; V1aR counter: -0.1; OXTR potentiate: -1.9; OX1R antag-2: 39.0

Results for O=C(NCCN1CCOCC1)C1CCN(c2ncnc3c2sc2cccc(F)c23)CC1 ?
CHO parental Ca: 1.8; OX1R antag-1: -6.7; OXTR agonist: 1.5; V1aR counter: 4.2; OXTR potentiate: -7.7; OX1R antag-2: 9.5

Results for COc1cccc(-c2ccc3nnc(SCC(=O)N4CCOCC4)n3n2)c1 ?
CHO parental Ca: -1.5; OX1R antag-1: -7.9; OXTR agonist: -1.8; V1aR counter: -0.7; OXTR potentiate: -4.6; OX1R antag-2: 51.5*

How did O=Nc1c(O)n(Cc2ccc(Cl)c(Cl)c2)c2ccccc12 do in these assays?
CHO parental Ca: 37.9*; OX1R antag-1: -4.2; OXTR agonist: -2.3; V1aR counter: -1.6; OXTR potentiate: -15.6; OX1R antag-2: 20.9

What do the screens show for `COc1cc(/C=C2\SC(=S)N(NC(=O)c3cccnc3)C2=O)ccc1O`?
CHO parental Ca: 22.2; OX1R antag-1: 8.7; OXTR agonist: 10.7; V1aR counter: 14.2; OXTR potentiate: -6.8; OX1R antag-2: 56.1

What do the screens show for `CCOC(=O)C1(CCOc2ccccc2)CCN(Cc2cccc(OC)c2OC)CC1`?
CHO parental Ca: 37.4*; OX1R antag-1: -16.8; OXTR agonist: 12.4; V1aR counter: 10.2; OXTR potentiate: -14.5; OX1R antag-2: 21.6

Results for Cc1cc(Cl)ccc1OCC(=O)Nc1ccccc1NS(=O)(=O)c1cccs1 ?
CHO parental Ca: 13.6; OX1R antag-1: -7.9; OXTR agonist: 8.9; V1aR counter: 5.4; OXTR potentiate: -9.4; OX1R antag-2: 40.6*

What do the screens show for `Cc1ccc(C)c(C(=O)CN2C(=O)NC3(CCC(C)CC3)C2=O)c1` (centres undefined)?
CHO parental Ca: -16.1; OX1R antag-1: -47.2; OXTR agonist: -3.1; V1aR counter: -2.2; OXTR potentiate: -7.2; OX1R antag-2: 25.9

Results for COc1ccc(NC(=O)c2ccc3ccccc3c2)cc1 ?
CHO parental Ca: 42.1*; OX1R antag-1: -2.7; OXTR agonist: -1.3; V1aR counter: 0.3; OXTR potentiate: -3.9; OX1R antag-2: 11.1
